Test results from ChEMBL document CHEMBL1926577, “Novel 1,3,4-heterodiazole analogues: synthesis and in-vitro antitumor activity” (2012).

Legend:
Assay type in all cases: functional
[1] = tested on: CCRF-CEM; experiment: Growth inhibition of human CCRF-CEM cells at 10 uM after 48 hrs by coulter counter method; conditions: read-out: GI
Procedure, shortened: (§1)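 NCI 60-cell-line panel, single dose. Compound dissolved first in DMSO, then diluted in phosphate-buffered saline so that every final dilution held under 1% DMSO. Duplicate wells received cells at 6 × 10⁴ cells/ml. Controls held PBS/DMSO at the same dilution. Plates were incubated 48 h at 37 °C under 5% CO₂. Cells were then diluted 10-fold in saline and counted on a Coulter counter, with counts corrected for the dilution. Results are given as percent growth inhibition.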

[2] = tested on: HL-60(TB); experiment: Growth inhibition of human HL-60(TB) cells at 10 uM after 48 hrs by coulter counter method; conditions: HL-60, 48 h, read-out: GI
Procedure, shortened: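 Single-dose screen on the NCI 60-line panel (leukemia subpanel). Compound is dissolved in DMSO and diluted in PBS, with final DMSO below 1%. Duplicate wells hold 6 × 10⁴ cells/ml at 37 °C, 5% CO₂, for 48 h. Cells are counted by Coulter counter after 10-fold saline dilution. Read-out is percent growth versus PBS/DMSO controls, expressed as % growth inhibition.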

[3] = tested on: K562; experiment: Growth inhibition of human K562 cells at 10 uM after 48 hrs by coulter counter method; conditions: K562, 48 h, read-out: GI; procedure, shortened: as §1
[4] = tested on: MOLT-4; experiment: Growth inhibition of human MOLT4 cells at 10 uM after 48 hrs by coulter counter method; conditions: MOLT-4, 48 h, read-out: GI; procedure, shortened: as §1
[5] = tested on: RPMI-8226; experiment: Growth inhibition of human RPMI8226 cells at 10 uM after 48 hrs by coulter counter method; conditions: RPMI-8226, 48 h, read-out: GI; procedure, shortened: as §1
[6] = tested on: SR; experiment: Growth inhibition of human SR cells at 10 uM after 48 hrs by coulter counter method; conditions: read-out: GI; procedure, shortened: as §1
[7] = tested on: A549; experiment: Growth inhibition of human A549 cells at 10 uM after 48 hrs by coulter counter method; conditions: A549, 48 h, read-out: GI; procedure, shortened: as §1
[8] = tested on: EKVX; experiment: Growth inhibition of human EKVX cells at 10 uM after 48 hrs by coulter counter method; conditions: read-out: GI; procedure, shortened: as §1
[9] = tested on: NCI-H226; experiment: Growth inhibition of human NCI-H226 cells at 10 uM after 48 hrs by coulter counter method; conditions: NCI-H226, 48 h, read-out: GI; procedure, shortened: as §1
[10] = tested on: NCI-H23; experiment: Growth inhibition of human NCI-H23 cells at 10 uM after 48 hrs by coulter counter method; conditions: NCI-H23, 48 h, read-out: GI; procedure, shortened: as §1
[11] = tested on: NCI-H322M; experiment: Growth inhibition of human NCI-H322M cells at 10 uM after 48 hrs by coulter counter method; conditions: read-out: GI; procedure, shortened: as §1
[12] = tested on: NCI-H522; experiment: Growth inhibition of human NCI-H522 cells at 10 uM after 48 hrs by coulter counter method; conditions: NCI-H522, 48 h, read-out: GI; procedure, shortened: as §1
[13] = tested on: HCT-116; experiment: Growth inhibition of human HCT116 cells at 10 uM after 48 hrs by coulter counter method; conditions: HCT-116, 48 h, read-out: GI; procedure, shortened: as §1
[14] = tested on: HCT-15; experiment: Growth inhibition of human HCT15 cells at 10 uM after 48 hrs by coulter counter method; conditions: HCT-15, 48 h, read-out: GI; procedure, shortened: as §1
[15] = tested on: HT-29; experiment: Growth inhibition of human HT-29 cells at 10 uM after 48 hrs by coulter counter method; conditions: HT-29, 48 h, read-out: GI; procedure, shortened: as §1
[16] = tested on: KM12; experiment: Growth inhibition of human KM12 cells at 10 uM after 48 hrs by coulter counter method; conditions: KM12, 48 h, read-out: GI; procedure, shortened: as §1
[17] = tested on: SF-268; experiment: Growth inhibition of human SF268 cells at 10 uM after 48 hrs by coulter counter method; conditions: SF-268, 48 h, read-out: GI; procedure, shortened: as §1
[18] = tested on: SF-295; experiment: Growth inhibition of human SF295 cells at 10 uM after 48 hrs by coulter counter method; conditions: SF-295, 48 h, read-out: GI; procedure, shortened: as §1
[19] = tested on: SNB-19; experiment: Growth inhibition of human SNB19 cells at 10 uM after 48 hrs by coulter counter method; conditions: SNB-19, 48 h, read-out: GI; procedure, shortened: as §1
[20] = tested on: SNB-75; experiment: Growth inhibition of human SNB75 cells at 10 uM after 48 hrs by coulter counter method; conditions: SNB-75, 48 h, read-out: GI; procedure, shortened: as §1
[21] = tested on: U-251; experiment: Growth inhibition of human U251 cells at 10 uM after 48 hrs by coulter counter method; conditions: U-251, 48 h, read-out: GI; procedure, shortened: as §1
[22] = tested on: LOX IMVI; experiment: Growth inhibition of human LOXIMVI cells at 10 uM after 48 hrs by coulter counter method; conditions: read-out: GI; procedure, shortened: as §1
[23] = tested on: Malme-3M; experiment: Growth inhibition of human MALME-3M cells at 10 uM after 48 hrs by coulter counter method; conditions: read-out: GI; procedure, shortened: as §1
[24] = tested on: M14; experiment: Growth inhibition of human M14 cells at 10 uM after 48 hrs by coulter counter method; conditions: M14, 48 h, read-out: GI; procedure, shortened: as §1
[25] = tested on: MDA-MB-435; experiment: Growth inhibition of human MDA-MB-435 cells at 10 uM after 48 hrs by coulter counter method; conditions: MDA-MB-435, 48 h, read-out: GI; procedure, shortened: as §1
[26] = tested on: SK-MEL-2; experiment: Growth inhibition of human SK-MEL-2 cells at 10 uM after 48 hrs by coulter counter method; conditions: SK-MEL-2, 48 h, read-out: GI; procedure, shortened: as §1
[27] = tested on: SK-MEL-28; experiment: Growth inhibition of human SK-MEL-28 cells at 10 uM after 48 hrs by coulter counter method; conditions: SK-MEL-28, 48 h, read-out: GI; procedure, shortened: as §1
[28] = tested on: SK-MEL-5; experiment: Growth inhibition of human SK-MEL-5 cells at 10 uM after 48 hrs by coulter counter method; conditions: SK-MEL-5, 48 h, read-out: GI; procedure, shortened: as §1
[29] = tested on: UACC-257; experiment: Growth inhibition of human UACC257 cells at 10 uM after 48 hrs by coulter counter method; conditions: UACC-257, 48 h, read-out: GI; procedure, shortened: as §1
[30] = tested on: UACC-62; experiment: Growth inhibition of human UACC62 cells at 10 uM after 48 hrs by coulter counter method; conditions: UACC-62, 48 h, read-out: GI; procedure, shortened: as §1
[31] = tested on: IGROV-1; experiment: Growth inhibition of human IGROV1 cells at 10 uM after 48 hrs by coulter counter method; conditions: IGROV-1, 48 h, read-out: GI; procedure, shortened: as §1
[32] = tested on: OVCAR-8; experiment: Growth inhibition of human OVCAR8 cells at 10 uM after 48 hrs by coulter counter method; conditions: OVCAR-8, 48 h, read-out: GI; procedure, shortened: as §1
[33] = tested on: NCI/ADR-RES; experiment: Growth inhibition of human NCI/ADR-RES cells at 10 uM after 48 hrs by coulter counter method; conditions: read-out: GI; procedure, shortened: as §1
[34] = tested on: 786-0; experiment: Growth inhibition of human 786-0 cells at 10 uM after 48 hrs by coulter counter method; conditions: 786-0, 48 h, read-out: GI; procedure, shortened: as §1
[35] = tested on: A498; experiment: Growth inhibition of human A498 cells at 10 uM after 48 hrs by coulter counter method; conditions: A498, 48 h, read-out: GI; procedure, shortened: as §1
[36] = tested on: ACHN; experiment: Growth inhibition of human ACHN cells at 10 uM after 48 hrs by coulter counter method; conditions: read-out: GI; procedure, shortened: as §1
[37] = tested on: CAKI-1; experiment: Growth inhibition of human Caki1 cells at 10 uM after 48 hrs by coulter counter method; conditions: CAKI-1, 48 h, read-out: GI; procedure, shortened: as §1
[38] = tested on: SN12C; experiment: Growth inhibition of human SN12C cells at 10 uM after 48 hrs by coulter counter method; conditions: read-out: GI; procedure, shortened: as §1
[39] = tested on: TK-10; experiment: Growth inhibition of human TK10 cells at 10 uM after 48 hrs by coulter counter method; conditions: TK-10, 48 h, read-out: GI; procedure, shortened: as §1
[40] = tested on: UO-31; experiment: Growth inhibition of human UO31 cells at 10 uM after 48 hrs by coulter counter method; conditions: UO-31, 48 h, read-out: GI; procedure, shortened: as §1
[41] = tested on: PC-3; experiment: Growth inhibition of human PC3 cells at 10 uM after 48 hrs by coulter counter method; conditions: PC-3, 48 h, read-out: GI; procedure, shortened: as §1
[42] = tested on: MCF7; experiment: Growth inhibition of human MCF7 cells at 10 uM after 48 hrs by coulter counter method; conditions: MCF7, 48 h, read-out: GI; procedure, shortened: as §1
[43] = tested on: BT-549; experiment: Growth inhibition of human BT549 cells at 10 uM after 48 hrs by coulter counter method; conditions: BT-549, 48 h, read-out: GI; procedure, shortened: as §1
[44] = tested on: T47D; experiment: Growth inhibition of human T47D cells at 10 uM after 48 hrs by coulter counter method; conditions: read-out: GI; procedure, shortened: as §1
[45] = tested on: MDA-MB-468; experiment: Growth inhibition of human MDA-MB-468 cells at 10 uM after 48 hrs by coulter counter method; conditions: MDA-MB-468, 48 h, read-out: GI; procedure, shortened: as §1

O=C1CN2N=C(c3ccccc3)OC2=N1
inhibition of growth at 10 µM [1]: < 10% | inhibition of growth at 10 µM [2]: < 10% | inhibition of growth at 10 µM [3]: < 10% | inhibition of growth at 10 µM [4]: < 10% | inhibition of growth at 10 µM [5]: < 10% | inhibition of growth at 10 µM [6]: < 10% | inhibition of growth at 10 µM [7]: < 10% | inhibition of growth at 10 µM [8]: < 10% | inhibition of growth at 10 µM [9]: < 10% | inhibition of growth at 10 µM [10]: < 10% | inhibition of growth at 10 µM [11]: < 10% | inhibition of growth at 10 µM [12]: < 10% | inhibition of growth at 10 µM [13]: < 10% | inhibition of growth at 10 µM [14]: < 10% | inhibition of growth at 10 µM [15]: < 10% | inhibition of growth at 10 µM [16]: < 10% | inhibition of growth at 10 µM [17]: < 10% | inhibition of growth at 10 µM [18]: 14.7% | inhibition of growth at 10 µM [19]: < 10% | inhibition of growth at 10 µM [20]: < 10% | inhibition of growth at 10 µM [21]: < 10% | inhibition of growth at 10 µM [22]: < 10% | inhibition of growth at 10 µM [23]: < 10% | inhibition of growth at 10 µM [24]: < 10% | inhibition of growth at 10 µM [25]: < 10% | inhibition of growth at 10 µM [26]: < 10% | inhibition of growth at 10 µM [27]: < 10% | inhibition of growth at 10 µM [28]: < 10% | inhibition of growth at 10 µM [29]: < 10% | inhibition of growth at 10 µM [30]: < 10% | inhibition of growth at 10 µM [31]: < 10% | inhibition of growth at 10 µM [32]: < 10% | inhibition of growth at 10 µM [33]: < 10% | inhibition of growth at 10 µM [34]: < 10% | inhibition of growth at 10 µM [35]: 10.9% | inhibition of growth at 10 µM [36]: < 10% | inhibition of growth at 10 µM [37]: 21.2% | inhibition of growth at 10 µM [38]: < 10% | inhibition of growth at 10 µM [39]: < 10% | inhibition of growth at 10 µM [40]: 20.4% | inhibition of growth at 10 µM [41]: < 10% | inhibition of growth at 10 µM [42]: < 10% | inhibition of growth at 10 µM [43]: < 10% | inhibition of growth at 10 µM [44]: < 10% | inhibition of growth at 10 µM [45]: < 10%
